Assay results collected from several papers.
Each line is one published result; the experiments were not run side by side.
Nectin-4: Nectin-4 (Homo sapiens, UniProt Q96NY8)
SIGMAR1: Sigma non-opioid intracellular receptor 1 (SIGMAR1, Homo sapiens, UniProt Q99720)
PFF0160c: Dihydroorotate dehydrogenase (quinone), mitochondrial (PFF0160c, Plasmodium falciparum, UniProt Q08210)
PFF0160c E182D: Dihydroorotate dehydrogenase (quinone), mitochondrial (PFF0160c, Plasmodium falciparum, UniProt Q08210, E182D)

Structure (SMILES) | target | assay | quantity | result
CCCC[C@@H]1NC(=O)[C@H](Cc2ccc(O)cc2)NC(=O)[C@@H]2CCCN2C(=O)[C@H](CC(=O)O)NC(=O)[C@H](C)NC(=O)[C@H](Cc2ccccc2)NC(=O)[C@@H]2CSCCC(=O)N3CN(CN(C3)C(=O)CCSC[C@H](NC(C)=O)C(=O)N[C@@H](CC(C)(C)C)C(=O)N3CCC[C@H]3C(=O)N[C@@H](CCC(=O)O)C(=O)N[C@H](CCCCNC(=O)CCc3cn(CCOCCOCCOCCOCCOCCC(=O)N[C@H]4CSCCC(=O)N5CN6CN(C5)C(=O)CCSC[C@H](NC(=O)[C@@H](CC(=O)O)NC(=O)[C@H](Cc5cccc7ccccc57)NC(=O)[C@@H]5CCCN5C4=O)C(=O)N[C@@H](CCSC)C(=O)N[C@@H](CCCCNC(=N)N)C(=O)N[C@@H](CC(=O)O)C(=O)N[C@@H](Cc4c[nH]c5ccccc45)C(=O)N[C@@H](CO)C(=O)N[C@@H]([C@@H](C)O)C(=O)N4CCC[C@H]4C(=O)N4C[C@H](O)C[C@H]4C(=O)N[C@@H](Cc4c[nH]c5ccccc45)C(=O)N[C@H](C(N)=O)CSCCC6=O)nn3)C(=O)N3CCC[C@H]3C(=O)N[C@@H](Cc3ccc(O)cc3)C(=O)N2)C(=O)CCSCCNC1=O | Nectin-4 | binding, SPR | Kd | 0.0016 µM
N[C@@H](C[C@]1(C(=O)O)C[C@H]2OC[C@@H](O)[C@@H](O)[C@H]2O1)C(=O)O | Glutamate receptor ionotropic, kainate 2 (Grik2, Rattus norvegicus, UniProt P42260, A518T) | ligand displacement, radioligand | Ki | 0.061 µM
Cc1cc2c(s1)Nc1ccccc1N=C2N1CCN(C)CC1 | SIGMAR1 | ligand displacement, radioligand | Ki | > 10 µM
O=C1C(c2ccccc2)=C(Nc2ccc([N+](=O)[O-])cc2)c2ccccc21 | PFF0160c | enzyme activity, inhibitor, absorbance | IC50 | 2.15 µM
CN1CCN(C2=Nc3cc(Cl)ccc3Nc3ccccc32)CC1 | SIGMAR1 | ligand displacement, radioligand | Ki | > 10 µM
CCCCN(C)CC#Cc1ccc2[nH]c(C)c(Cl)c(=O)c2c1 | PFF0160c | enzyme activity, inhibitor, absorbance | IC50 | 4.55 µM
CCCC[C@@H]1NC(=O)[C@H](Cc2ccc(O)cc2)NC(=O)[C@@H]2CCCN2C(=O)[C@H](CC(=O)O)NC(=O)[C@H](C)NC(=O)[C@H](Cc2ccccc2)NC(=O)[C@@H]2CSCCC(=O)N3CN(CN(C3)C(=O)CCSC[C@H](NC(C)=O)C(=O)N[C@@H](CC(C)(C)C)C(=O)N[C@@H](CCC(=O)O)C(=O)N[C@@H](CCC(=O)O)C(=O)N[C@H](CCCCNC(=O)CCc3cn(CCOCCOCCOCCOCCOCCC(=O)N[C@H]4CSCCC(=O)N5CN6CN(C5)C(=O)CCSC[C@H](NC(=O)[C@@H](CC(=O)O)NC(=O)[C@H](Cc5cccc7ccccc57)NC(=O)[C@@H]5CCCN5C4=O)C(=O)N[C@@H](CCSC)C(=O)N[C@@H](CCCCNC(=N)N)C(=O)N[C@@H](CC(=O)O)C(=O)N[C@@H](Cc4c[nH]c5ccccc45)C(=O)N[C@@H](CO)C(=O)N[C@@H]([C@@H](C)O)C(=O)N4CCC[C@H]4C(=O)N4C[C@H](O)C[C@H]4C(=O)N[C@@H](Cc4c[nH]c5ccccc45)C(=O)N[C@H](C(N)=O)CSCCC6=O)nn3)C(=O)N3CCC[C@H]3C(=O)N[C@@H](Cc3ccc(O)cc3)C(=O)N2)C(=O)CCSC[C@@H](C(N)=O)NC1=O | Nectin-4 | binding, SPR | Kd | 0.0017 µM
Cc1cccc(CN2CCN(C(c3ccccc3)c3ccc(Cl)cc3)CC2)c1 (stereo not drawn) | SIGMAR1 | ligand displacement, radioligand | Ki | 1.25 µM
O=C(c1ccc(F)cc1)C1CCN(C2Cc3ccccc3CC2O)CC1 (single isomer, unassigned; (-)) | Vesicular acetylcholine transporter (SLC18A3, Homo sapiens, UniProt Q16572) | ligand displacement, radioligand | Ki | 0.0247 µM
CCCC[C@@H]1NC(=O)[C@H](Cc2ccc(O)cc2)NC(=O)[C@@H]2CCCN2C(=O)[C@H](CC(=O)O)NC(=O)[C@H](C)NC(=O)[C@H](Cc2ccccc2)NC(=O)[C@@H]2CSCCC(=O)N3CN(CN(C3)C(=O)CCSC[C@H](NC(C)=O)C(=O)N[C@@H](CC(C)(C)C)C(=O)N[C@@H](CCC(=O)O)C(=O)N[C@@H](CCC(=O)O)C(=O)N[C@H](CCCCNC(=O)CCc3cn(CCOCCOCCOCCN(CCOCCOCCOCCC(=O)N[C@H]4CSCCC(=O)N5CN6CN(C5)C(=O)CCSC[C@H](NC(=O)[C@@H](CC(=O)O)NC(=O)[C@H](Cc5cccc7ccccc57)NC(=O)[C@@H]5CCCN5C4=O)C(=O)N[C@@H](CCSC)C(=O)N[C@@H](CCCCNC(=N)N)C(=O)N[C@@H](CC(=O)O)C(=O)N[C@@H](Cc4c[nH]c5ccccc45)C(=O)N[C@@H](CO)C(=O)N[C@@H]([C@@H](C)O)C(=O)N4CCC[C@H]4C(=O)N4C[C@H](O)C[C@H]4C(=O)N[C@@H](Cc4c[nH]c5ccccc45)C(=O)N[C@H](C(N)=O)CSCCC6=O)CCOCCOCCOCCn4cc(CCC(=O)NCCCC[C@H]5NC(=O)[C@H](CCC(=O)O)NC(=O)[C@H](CCC(=O)O)NC(=O)[C@H](CC(C)(C)C)NC(=O)[C@@H](NC(C)=O)CSCCC(=O)N6CN7CN(C6)C(=O)CCSC[C@H](NC(=O)[C@H](Cc6ccc(O)cc6)NC(=O)[C@@H]6CCCN6C5=O)C(=O)N[C@@H](Cc5ccccc5)C(=O)N[C@@H](C)C(=O)N[C@@H](CC(=O)O)C(=O)N5CCC[C@H]5C(=O)N[C@@H](Cc5ccc(O)cc5)C(=O)N[C@@H](CCCC)C(=O)N[C@H](C(N)=O)CSCCC7=O)nn4)nn3)C(=O)N3CCC[C@H]3C(=O)N[C@@H](Cc3ccc(O)cc3)C(=O)N2)C(=O)CCSC[C@@H](C(N)=O)NC1=O | Nectin-4 | binding, SPR | Kd | 0.005 µM
Cc1cc(F)ccc1NS(=O)(=O)c1ccc(-c2ccoc2)s1 | PFF0160c E182D | enzyme activity, inhibitor, absorbance | IC50 | > 10 µM
CC1CCN(CCCC(=O)c2ccc(F)cc2)CC1 | SIGMAR1 | ligand displacement, radioligand | Ki | 0.0101 µM
CCCC[C@@H]1NC(=O)[C@H](Cc2ccc(O)cc2)NC(=O)[C@@H]2CCCN2C(=O)[C@H](CC(=O)O)NC(=O)[C@H](C)NC(=O)[C@H](Cc2ccccc2)NC(=O)[C@@H]2CSCCC(=O)N3CN(CN(C3)C(=O)CCSCCC(=O)N[C@@H](CC(C)(C)C)C(=O)N3CCC[C@H]3C(=O)N[C@@H](CCC(=O)O)C(=O)N[C@H](CCCCNC(=O)CCc3cn(CCOCCOCCOCCOCCOCCC(=O)N[C@H]4CSCCC(=O)N5CN6CN(C5)C(=O)CCSC[C@H](NC(=O)[C@@H](CC(=O)O)NC(=O)[C@H](Cc5cccc7ccccc57)NC(=O)[C@@H]5CCCN5C4=O)C(=O)N[C@@H](CCSC)C(=O)N[C@@H](CCCCNC(=N)N)C(=O)N[C@@H](CC(=O)O)C(=O)N[C@@H](Cc4c[nH]c5ccccc45)C(=O)N[C@@H](CO)C(=O)N[C@@H]([C@@H](C)O)C(=O)N4CCC[C@H]4C(=O)N4C[C@H](O)C[C@H]4C(=O)N[C@@H](Cc4c[nH]c5ccccc45)C(=O)N[C@H](C(N)=O)CSCCC6=O)nn3)C(=O)N3CCC[C@H]3C(=O)N[C@@H](Cc3ccc(O)cc3)C(=O)N2)C(=O)CCSCCNC1=O | Nectin-4 | binding, SPR | Kd | 0.001 µM
O=C(CNCC1CCCCC1)Nc1cc(C(F)(F)F)ccc1Cl | PFF0160c E182D | enzyme activity, inhibitor, absorbance | IC50 | 8.39 µM
CN(C)CCC(c1ccc(Cl)cc1)c1ccccn1 (stereo not drawn) | SIGMAR1 | ligand displacement, radioligand | Ki | 1.31 µM
